Reference: ChEMBL document CHEMBL4020757, “Lathyrol and epoxylathyrol derivatives: Modulation of Cdr1p and Mdr1p drug-efflux transporters of Candida albicans in Saccharomyces cerevisiae model” (Bioorg Med Chem, 2017)
≈ marks a conversion by molar mass, not a printed value.

Legend:
Saccharomyces cerevisiae [1] = test: Synergistic antifungal activity against Saccharomyces cerevisiae AD1-8u(-) assessed as ratio of compound MIC80 in combinantion with fluconazole to compound alone MIC80 by checkerboard method; format: functional
In short: (§1)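 Checkerboard per CLSI with 10⁴ cells of AD-CDR1, AD-MDR1 or AD1-8u⁻, grown 48 h at 30 °C. Fluconazole 4-209 μM crossed with compound 0.25-400 μM, growth read by optical density. Compound FIC is the compound MIC in combination with fluconazole divided by its MIC alone.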

Candida albicans [2] = test: Inhibition of Candida albicans MDR1 expressed in Saccharomyces cerevisiae AD assessed as ratio of compound MIC80 in combinantion with fluconazole to compound alone MIC80 for Saccharomyces cerevisiae AD by checkerboard method; in short: as §1
[3] = Lipophilicity, log P of the compound; format: physicochemical; conditions: octanol/water
Saccharomyces cerevisiae [4] = test: Antifungal activity against Saccharomyces cerevisiae AD over-expressing Candida albicans CDR1 after 48 hrs; format: functional
In short: (§2)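 Yeast (10⁴ cells) grown in YEPD at 30 °C for 48 h with inhibitors at 0.25-400 μM (DMSO stocks); growth read by optical density, inhibitor-free growth set as 100%. MIC80 = concentration giving 80% growth inhibition. RI = MIC80 in AD-CDR1 or AD-MDR1 divided by MIC80 in control AD1-8u⁻. Means ± SD, duplicate samples, at least three independent experiments.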

Candida albicans [5] = test: Inhibition of Candida albicans MDR1 expressed in Saccharomyces cerevisiae AD assessed as reduction in nile red dye efflux at 70 uM after 30 mins by flow cytometry relative to control
In short: (§3)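 AD-CDR1 or AD-MDR1 cells grown in YEPD at 30 °C with shaking from OD600 0.1 to 0.25, then resuspended as a 5% suspension in 1:2 YEPD:water. Nile Red (final 7 μM) added with or without compound at 70 μM, 30 min at 30 °C. Cells washed twice and 10,000 cells analysed by flow cytometry. Efflux rate expressed relative to untreated control cells. Means ± SD, three independent experiments.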

Saccharomyces cerevisiae [6] = test: Antifungal activity against Saccharomyces cerevisiae AD over-expressing Candida albicans MDR1 after 48 hrs; format: functional; in short: as §2
Candida albicans [7] = test: Inhibition of Candida albicans MDR1 expressed in Saccharomyces cerevisiae AD assessed as potentiation of fluconazole-induced antifungal activity against Saccharomyces cerevisiae AD by checkerboard method
In short: (§4)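 Checkerboard per CLSI in AD1-8u⁻ control, AD-CDR1 or AD-MDR1 cells (10⁴ cells) grown 48 h at 30 °C. Fluconazole 4-209 μM crossed with compound 0.25-400 μM. Growth read by optical density. FIC of each agent is its MIC in combination divided by its MIC alone. FICI is the sum of the fluconazole and compound FICs, with values below 0.5 taken as synergy.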

Saccharomyces cerevisiae [8] = test: Antifungal activity against Saccharomyces cerevisiae AD1-8u(-) after 48 hrs; format: functional
In short: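 S. cerevisiae AD1-8u⁻ control strain revived from glycerol stock on YEPD plates and grown in YEPD at 30 °C. 10⁴ cells exposed to compound at 0.25-400 μM for 48 h at 30 °C. Growth read as optical density, with no-inhibitor growth as 100%. MIC80 is the concentration giving 80% growth inhibition. Means ± SD of duplicates from at least three independent experiments.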

Candida albicans [9] = test: Inhibition of Candida albicans CDR1 expressed in Saccharomyces cerevisiae AD assessed as potentiation of fluconazole-induced antifungal activity against Saccharomyces cerevisiae AD by checkerboard method; in short: as §4
Saccharomyces cerevisiae [10] = test: Resistance index, ratio of MIC80 for Saccharomyces cerevisiae AD over-expressing Candida albicans MDR1 to MIC80 for Saccharomyces cerevisiae AD1-8u(-); format: functional; in short: as §2
Candida albicans [11] = test: Inhibition of Candida albicans CDR1 expressed in Saccharomyces cerevisiae AD assessed as ratio of compound MIC80 in combinantion with fluconazole to compound alone MIC80 for Saccharomyces cerevisiae AD by checkerboard method; in short: as §1
Saccharomyces cerevisiae [12] = test: Potentiation of fluconazole-induced antifungal activity against Saccharomyces cerevisiae AD1-8u(-) by checkerboard method; format: functional; in short: as §4
Candida albicans [13] = test: Inhibition of Candida albicans CDR1 expressed in Saccharomyces cerevisiae AD assessed as reduction in nile red dye efflux at 70 uM after 30 mins by flow cytometry relative to control; in short: as §3
Saccharomyces cerevisiae [14] = test: Resistance index, ratio of MIC80 for Saccharomyces cerevisiae AD over-expressing Candida albicans CDR1 to MIC80 for Saccharomyces cerevisiae AD1-8u(-); format: functional; in short: as §2

Compound | Ratio (Saccharomyces cerevisiae [1]) | Ratio (Candida albicans [2]) | logP [3] | MIC80 (Saccharomyces cerevisiae [4]) [µM] | inhibition (Candida albicans [5]) [%] | MIC80 (Saccharomyces cerevisiae [6]) [µM] | fractional inhibitory concentration index (FICI) (Candida albicans [7]) | MIC80 (Saccharomyces cerevisiae [8]) [µM] | fractional inhibitory concentration index (FICI) (Candida albicans [9]) | Ratio (Saccharomyces cerevisiae [10]) | Ratio (Candida albicans [11]) | fractional inhibitory concentration index (FICI) (Saccharomyces cerevisiae [12]) | inhibition (Candida albicans [13]) [%] | Ratio (Saccharomyces cerevisiae [14])
CCCCC(CC)C(=O)O[C@@H]1[C@@H]2[C@@H](OC(=O)C(CC)CCCC)[C@]3(CC[C@H]4[C@@H](/C=C(\C)C(=O)[C@@]2(O)C[C@@H]1C)C4(C)C)CO3 (stereo partly specified) | 1 | 1 | 6.45 | 799 (≈ 482 µg/mL) | 20 | 800 (≈ 482 µg/mL) | 1.3 | 830 (≈ 500 µg/mL) | 1.4 | 0.96 | 1 | 2 | 30 | 0.96
CCCC(=O)O[C@@H]1[C@@H]2[C@@H](OC(C)=O)[C@]3(CC[C@H]4[C@@H](/C=C(\C)C(=O)[C@@]2(OC(C)=O)C[C@@H]1C)C4(C)C)CO3 | 1 | 1 | 2.5 | 1000 (≈ 505 µg/mL) | 25 | 901 (≈ 455 µg/mL) | 1.3 | 992 (≈ 501 µg/mL) | 1.4 | 0.9 | 1 | 2 | 10 | 
C/C1=C\[C@@H]2[C@H](CC[C@]3(CO3)[C@H](OC(=O)c3ccc(C)cc3)[C@H]3[C@@H](OC(=O)c4ccc(C)cc4)[C@@H](C)C[C@]3(O)C1=O)C2(C)C | 1 | 1 | 5 | 789 (≈ 463 µg/mL) | 25 | 803 (≈ 471 µg/mL) | 1.3 | 853 (≈ 500 µg/mL) | 1.4 | 0.94 | 1 | 2 | 30 | 0.92
C/C1=C\[C@@H]2[C@H](CC[C@]3(CO3)[C@H](OC(=O)c3ccccc3)[C@H]3[C@@H](OC(=O)c4ccccc4)[C@@H](C)C[C@]3(OC(=O)c3ccccc3)C1=O)C2(C)C | 1 | 1 | 5.99 | 700 (≈ 464 µg/mL) | 20 | 654 (≈ 433 µg/mL) | 1.3 | 755 (≈ 500 µg/mL) | 1.4 | 0.86 | 1 | 2 | 10 | 0.92
C=C1CC[C@H]2[C@@H](/C=C(\C)C(=O)[C@@]3(O)C[C@H](C)[C@H](O)[C@@H]3[C@H]1OC(=O)/C=C/c1ccccc1)C2(C)C | 1 | 1 | 3.93 | 993 (≈ 461 µg/mL) | 30 | 1010 (≈ 470 µg/mL) | 1.3 | 1080 (≈ 500 µg/mL) | 1.4 | 0.93 | 1 | 2 | 65 | 0.92
C=C1CC[C@H]2[C@@H](/C=C(\C)C(=O)[C@@]3(O)C[C@H](C)[C@H](O)[C@@H]3[C@H]1OC(=O)c1ccccc1)C2(C)C | 1 | 1 | 3.19 | 1090 (≈ 478 µg/mL) | 35 | 1070 (≈ 468 µg/mL) | 1.3 | 1140 (≈ 500 µg/mL) | 1.4 | 0.93 | 1 | 2 | 85 | 0.95
C=C1CC[C@H]2[C@@H](/C=C(\C)C(=O)[C@@]3(OC(C)=O)C[C@H](C)[C@H](OC(C)=O)[C@@H]3[C@H]1OC(C)=O)C2(C)C | 1 | 1 | 3.35 | 2100 (≈ 967 µg/mL) | 35 | 2100 (≈ 967 µg/mL) | 1.3 | 543 (≈ 250 µg/mL) | 1.4 | 4 | 1 | 2 | 25 | 4
C/C1=C\[C@@H]2[C@H](CC[C@]3(CO3)[C@H](O)[C@H]3[C@@H](O)[C@@H](C)C[C@]3(O)C1=O)C2(C)C | 1 | 1 | 1.91 | 2800 (≈ 981 µg/mL) | 85 | 2800 (≈ 981 µg/mL) | 1.3 | 714 (≈ 250 µg/mL) | 1.4 | 4 | 1 | 2 | 30 | 4
C/C1=C\[C@@H]2[C@H](CC[C@]3(CO3)[C@H](OC(=O)Cc3ccccc3)[C@H]3[C@@H](OC(=O)Cc4ccccc4)[C@@H](C)C[C@]3(O)C1=O)C2(C)C | 1 | 1 | 4.91 | 756 (≈ 444 µg/mL) | 15 | 788 (≈ 462 µg/mL) | 1.3 | 853 (≈ 500 µg/mL) | 1.4 | 0.92 | 1 | 2 | 10 | 0.88
C=C1CC[C@H]2[C@@H](/C=C(\C)C(=O)[C@@]3(O)C[C@H](C)[C@H](O)[C@@H]3[C@H]1OC(=O)c1ccc(C(F)(F)F)cc1)C2(C)C | 1 | 1 | 4.16 | 900 (≈ 456 µg/mL) | 15 | 896 (≈ 454 µg/mL) | 1.3 | 988 (≈ 500 µg/mL) | 1.4 | 0.9 | 1 | 2 | 70 | 0.91
C/C1=C\[C@@H]2[C@H](CC[C@]3(CO3)[C@H](OC(=O)c3ccccc3)[C@H]3[C@@H](OC(=O)c4ccccc4)[C@@H](C)C[C@]3(O)C1=O)C2(C)C | 1 | 1 | 4.6 | 803 (≈ 449 µg/mL) | 80 | 880 (≈ 492 µg/mL) | 1.3 | 896 (≈ 501 µg/mL) | 1.4 | 0.98 | 1 | 2 | 25 | 0.89
C=C1CC[C@H]2[C@@H](/C=C(\C)C(=O)[C@@]3(O)C[C@H](C)[C@H](O)[C@@H]3[C@H]1OC(=O)c1cccc(Br)c1)C2(C)C | 1 | 1 | 3.11 | 901 (≈ 466 µg/mL) | 30 | 884 (≈ 457 µg/mL) | 1.3 | 968 (≈ 501 µg/mL) | 1.4 | 0.91 | 1 | 2 | 85 | 0.93
CCCC(=O)O[C@@H]1[C@@H]2[C@@H](OC(=O)CCC)[C@]3(CC[C@H]4[C@@H](/C=C(\C)C(=O)[C@@]2(OC(=O)CCC)C[C@@H]1C)C4(C)C)CO3 | 1 | 1 | 4.3 | 762 (≈ 427 µg/mL) | 85 | 801 (≈ 449 µg/mL) | 1.3 | 892 (≈ 500 µg/mL) | 1.4 | 0.89 | 1 | 2 | 35 | 0.85
